Tests used:
B16-F10 [1] = assay: Effect on metastases of B16F10.9 melanoma cells (intravenously injected) in C57BL/6 mice was observed after administration of 100 mg/kg dose; conditions: route intraperitoneal
B16-F10 [2] = assay: Effect on metastases of B16F10.9 melanoma cells (intravenously injected) in C57BL/6 mice was observed after administration of 25 mg/kg dose; conditions: route intraperitoneal
B16-F10 [3] = assay: Effect on metastases of B16F10.9 melanoma cells (intravenously injected) in C57BL/6 mice was observed after administration of 12.5 mg/kg; conditions: route intraperitoneal
B16-F10 [4] = assay: Effect on metastases of B16F10.9 melanoma cells (intraperitoneally implanted) in B6C3F1/OLAC/HSD mice was observed after administration of 50 mg/kg dose; format: functional, Mus musculus; conditions: route intraperitoneal
B16-F10 [5] = assay: Effect on metastases of B16F10.9 melanoma cells (intravenously injected) in C57BL/6 mice was observed after administration of 100 mg/kg dose; conditions: route intraperitoneal; remark: listed apart in the source
B16-F10 [6] = assay: Effect on metastases of B16F10.9 melanoma cells (intravenously injected) was observed after administration of 50 mg/kg dose; conditions: route intraperitoneal
WEHI = assay: Concentration required for 50% proliferation inhibition of myelomonocytic WEHI cell line; format: functional, cell-based; conditions: Mus musculus
Method in brief: (§1)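 Cells grown in RPMI with 10% fetal calf serum and 2 mM glutamine at 37 °C, 5% CO2. HL-60 (human promyelocytic) and WEHI (murine myelomonocytic) cells exposed to a titration of compound for 24 h. [3H]thymidine pulsed at 1 µCi/well during the last 14 h. Acid-insoluble counts collected on glass-fibre filters. IC50 taken from percent incorporation vs log concentration. At least two independent experiments.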

B16-F10 [7] = assay: Inhibitory activity on growth of B16F10.9 melanoma cell line; format: functional, cell-based; conditions: Mus musculus
Method in brief: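 B16F10.9 melanoma cells (4 x 10^4) seeded in 35-mm dishes in RPMI/10% FCS at 37 °C, 5% CO2. Compound added 6 h after seeding. On day 4 cells detached in PBS with 1 mM EDTA and counted electronically. IC50 read from viable cell number vs log concentration.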

HL-60 = assay: Concentration required for 50% proliferation inhibition of human promyelocytic HL-60 cell line; format: functional, cell-based
Method in brief: as §1

B16-F10 [8] = assay: Effect on metastases of B16F10.9 melanoma cells (intravenously inoculated) in C57BL/6 mice was observed after administration of 12.5 mg/kg dose; conditions: route intravenous
B16-F10 [9] = assay: Effect on metastases of B16F10.9 melanoma cells (intravenously injected) in C57BL/6 mice was observed after administration of 25 mg/kg dose; conditions: route intraperitoneal; remark: listed apart in the source
B16-F10 [10] = assay: Effect on appearance of B16F10.9 colonies in semisolid agar; format: functional, cell-based; conditions: Mus musculus
Method in brief: (§2)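 B16F10.9 cells (10^3) plated in the upper layer of a 0.6 mL RPMI soft-agar bilayer. Lower layer: conditioned medium 40, FCS 10, horse serum 15, agar 0.5 (% v/v). Upper layer: FCS 20, horse serum 20, agar 0.36. Compound added to the upper layer. Aggregates of more than 20 cells scored as colonies by inverted microscope after 7 days.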

[11] = Lethal dose was determined; format: toxicity; conditions: mouse
Method in brief: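 Acute toxicity in male and female BALB/c mice (3 experiments) and C57Bl mice (2 experiments), 6-8 weeks old, weighing 20 ± 0.5 g, in groups of 10. Each mouse got a single injection of 0.125-2.5 g/kg in propylene glycol, and LD50 was taken from mortality.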

B16-F10 [12] = assay: Effect on appearance of B16F10.9 colonies in semisolid agar at 1 mM; format: functional, Mus musculus
Method in brief: as §2

SMILES	Lung weight (B16-F10 [1])	No. of lung lesions (B16-F10 [2])	No. of lung lesions (B16-F10 [3])	No. of lung lesions (B16-F10 [4])	No. of lung lesions (B16-F10 [5])	Lung weight (B16-F10 [6])	IC50 (WEHI)	IC50 (B16-F10 [7])	IC50 (HL-60)	Lung weight (B16-F10 [8])	Lung weight (B16-F10 [9])	IC50 (B16-F10 [10])	LD50 [11]	Decrease (B16-F10 [12])
CCCC(=O)OCOC(=O)C(C)(C)C [AN-9]	0.269 g	72.38	97.89	66.6	140	0.0929 g	75 µM	82 µM	49.5 µM	0.1571 g	0.135 g	60 µM	1360 mg/kg	–
CCCC(=O)O [BUTYRIC ACID]	–	–	–	–	–	–	850 µM	933 µM	1520 µM	–	–	–	–	22%
O=P1(N(CCCl)CCCl)NCCCO1 (stereo not drawn) [CYCLOPHOSPHAMIDE ANHYDROUS]	–	–	–	56.38	–	–	–	–	–	–	–	–	–	–

— ChEMBL document CHEMBL1125374, “Novel anticancer prodrugs of butyric acid. 2” (J Med Chem, 1992)
